From ChEMBL document CHEMBL4382248, “Optimization of a 1,3,4-oxadiazole series for inhibition of Ca2+/calmodulin-stimulated activity of adenylyl cyclases 1 and 8 for the treatment of chronic pain” (Eur J Med Chem, 2019)
Calls of active or inactive are those of the source. The calls are words filed in the database; no cut-off is given here.

What was measured:
Adenylate cyclase type 1 [1] = target: T1, Adenylate cyclase type 1 (Homo sapiens, UniProt Q08828); assay: Inhibition of human AC1 expressed in HEK293 cells assessed as decrease in A23187-stimulated cAMP accumulation preincubated for 30 mins followed by A23187 stimulation and measured after 1 hr by fluorescence assay; assay type: cell-based
Method in brief: (§1)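 HEK cells stably expressing AC1 or AC8; Ca2+/calmodulin-stimulated cAMP accumulation measured. Dose-response curves began at 30 µM. […] Values are the mean and SEM of three independent experiments.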
Target sequence in this assay (Q08828 whole entry): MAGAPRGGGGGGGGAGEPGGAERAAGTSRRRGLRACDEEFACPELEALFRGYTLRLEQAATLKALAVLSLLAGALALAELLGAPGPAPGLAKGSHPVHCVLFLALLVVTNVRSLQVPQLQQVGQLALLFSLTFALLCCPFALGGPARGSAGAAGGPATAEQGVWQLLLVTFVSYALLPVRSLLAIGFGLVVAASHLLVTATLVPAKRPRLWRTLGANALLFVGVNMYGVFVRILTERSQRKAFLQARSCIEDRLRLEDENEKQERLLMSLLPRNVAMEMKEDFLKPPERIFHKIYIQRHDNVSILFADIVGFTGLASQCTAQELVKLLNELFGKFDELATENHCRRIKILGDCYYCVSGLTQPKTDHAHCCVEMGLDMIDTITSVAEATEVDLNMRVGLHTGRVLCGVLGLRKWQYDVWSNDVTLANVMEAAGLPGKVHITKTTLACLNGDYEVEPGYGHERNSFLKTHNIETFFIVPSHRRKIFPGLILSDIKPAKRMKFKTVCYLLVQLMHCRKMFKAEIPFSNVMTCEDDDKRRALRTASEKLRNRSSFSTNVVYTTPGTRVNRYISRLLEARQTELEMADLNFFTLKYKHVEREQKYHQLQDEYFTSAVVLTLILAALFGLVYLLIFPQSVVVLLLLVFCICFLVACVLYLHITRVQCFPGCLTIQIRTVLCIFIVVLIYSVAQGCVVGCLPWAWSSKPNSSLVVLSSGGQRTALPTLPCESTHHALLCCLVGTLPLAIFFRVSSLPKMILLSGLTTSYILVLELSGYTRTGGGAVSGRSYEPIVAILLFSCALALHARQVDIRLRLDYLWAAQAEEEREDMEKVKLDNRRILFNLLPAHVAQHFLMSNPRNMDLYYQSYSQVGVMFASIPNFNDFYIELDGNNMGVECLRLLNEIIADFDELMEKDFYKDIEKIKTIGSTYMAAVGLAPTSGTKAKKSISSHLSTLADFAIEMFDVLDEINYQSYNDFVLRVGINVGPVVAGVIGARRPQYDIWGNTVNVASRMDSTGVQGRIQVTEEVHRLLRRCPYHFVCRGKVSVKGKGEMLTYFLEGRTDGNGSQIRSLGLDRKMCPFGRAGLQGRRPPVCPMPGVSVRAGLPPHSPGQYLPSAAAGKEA

[2] = target: Adenylate cyclase type 2 (Homo sapiens) (UniProt Q08462); assay: Inhibition of human AC2 expressed in HEK293 cells assessed as PMA-stimulated cAMP accumulation at 30 uM preincubated for 30 mins followed by PMA stimulation and measured after 1 hr by fluorescence assay relative to control; assay type: cell-based; set-up: scale not given: the % may be the effect or the level left
Adenylate cyclase type 2 (Homo sapiens), sequence (Q08462 whole entry): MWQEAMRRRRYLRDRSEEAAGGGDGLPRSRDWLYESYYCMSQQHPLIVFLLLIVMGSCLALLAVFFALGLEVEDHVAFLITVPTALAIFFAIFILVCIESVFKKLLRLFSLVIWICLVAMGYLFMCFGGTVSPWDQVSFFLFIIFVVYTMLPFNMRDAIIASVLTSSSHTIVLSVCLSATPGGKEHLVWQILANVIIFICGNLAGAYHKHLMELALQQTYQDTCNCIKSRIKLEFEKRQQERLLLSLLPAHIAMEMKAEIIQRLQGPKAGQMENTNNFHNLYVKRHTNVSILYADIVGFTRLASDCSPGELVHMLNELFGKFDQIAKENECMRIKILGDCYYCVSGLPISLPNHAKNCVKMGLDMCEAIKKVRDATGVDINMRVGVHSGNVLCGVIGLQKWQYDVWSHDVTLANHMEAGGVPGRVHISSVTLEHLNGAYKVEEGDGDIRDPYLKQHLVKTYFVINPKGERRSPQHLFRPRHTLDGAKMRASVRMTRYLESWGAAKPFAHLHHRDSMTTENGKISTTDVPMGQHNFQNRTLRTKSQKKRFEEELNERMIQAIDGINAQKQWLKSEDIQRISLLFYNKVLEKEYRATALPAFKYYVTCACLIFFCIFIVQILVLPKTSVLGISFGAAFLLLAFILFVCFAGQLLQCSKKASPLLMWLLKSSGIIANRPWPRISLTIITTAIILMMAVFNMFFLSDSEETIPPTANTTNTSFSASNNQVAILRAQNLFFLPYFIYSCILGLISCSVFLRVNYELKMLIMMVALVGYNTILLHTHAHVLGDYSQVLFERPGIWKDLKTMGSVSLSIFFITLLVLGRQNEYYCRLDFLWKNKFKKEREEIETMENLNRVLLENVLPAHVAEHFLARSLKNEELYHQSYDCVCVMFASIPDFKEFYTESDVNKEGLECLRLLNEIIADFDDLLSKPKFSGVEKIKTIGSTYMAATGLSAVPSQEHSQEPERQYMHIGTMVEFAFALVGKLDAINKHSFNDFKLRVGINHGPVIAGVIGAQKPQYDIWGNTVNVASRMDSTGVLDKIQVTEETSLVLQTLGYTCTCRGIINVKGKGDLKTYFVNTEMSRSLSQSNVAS
Method in brief: (§2)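 Group 2 AC2 (PKC-stimulated) or group 3 AC (forskolin-stimulated) cells were exposed to a single 30 µM dose (n = 3). cAMP activity was normalized to DMSO controls set as 100%.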

[3] = (§3) Cytotoxicity against HEK293 cells expressing human AC1 at 30 uM preincubated for 30 mins followed by A23187 stimulation and measured after 1 hr by CellTiter-Glo luminescent cell viability assay relative to control; assay type: cell-based; settings: HEK293 cells expressing human AC1, read-out: Activity
Method in brief: (§4)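 Cytotoxicity in HEK lines stably expressing AC1 or AC8: single 30 µM dose, 90 min incubation. Viability was read by luminescent ATP reporter as % of DMSO-treated (100%) and Triton-X-treated (0%) controls.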

[4] = target: Adenylate cyclase type 5 (Homo sapiens) (UniProt O95622); assay: Inhibition of human AC5 expressed in HEK293 cells assessed as forskolin-stimulated cAMP accumulation at 30 uM preincubated for 30 mins followed by forskolin stimulation and measured after 1 hr by fluorescence assay relative to control; assay type: cell-based; set-up: scale not given: the % may be the effect or the level left; method in brief: as §2
Adenylate cyclase type 5 (Homo sapiens), sequence (O95622 whole entry, looked up): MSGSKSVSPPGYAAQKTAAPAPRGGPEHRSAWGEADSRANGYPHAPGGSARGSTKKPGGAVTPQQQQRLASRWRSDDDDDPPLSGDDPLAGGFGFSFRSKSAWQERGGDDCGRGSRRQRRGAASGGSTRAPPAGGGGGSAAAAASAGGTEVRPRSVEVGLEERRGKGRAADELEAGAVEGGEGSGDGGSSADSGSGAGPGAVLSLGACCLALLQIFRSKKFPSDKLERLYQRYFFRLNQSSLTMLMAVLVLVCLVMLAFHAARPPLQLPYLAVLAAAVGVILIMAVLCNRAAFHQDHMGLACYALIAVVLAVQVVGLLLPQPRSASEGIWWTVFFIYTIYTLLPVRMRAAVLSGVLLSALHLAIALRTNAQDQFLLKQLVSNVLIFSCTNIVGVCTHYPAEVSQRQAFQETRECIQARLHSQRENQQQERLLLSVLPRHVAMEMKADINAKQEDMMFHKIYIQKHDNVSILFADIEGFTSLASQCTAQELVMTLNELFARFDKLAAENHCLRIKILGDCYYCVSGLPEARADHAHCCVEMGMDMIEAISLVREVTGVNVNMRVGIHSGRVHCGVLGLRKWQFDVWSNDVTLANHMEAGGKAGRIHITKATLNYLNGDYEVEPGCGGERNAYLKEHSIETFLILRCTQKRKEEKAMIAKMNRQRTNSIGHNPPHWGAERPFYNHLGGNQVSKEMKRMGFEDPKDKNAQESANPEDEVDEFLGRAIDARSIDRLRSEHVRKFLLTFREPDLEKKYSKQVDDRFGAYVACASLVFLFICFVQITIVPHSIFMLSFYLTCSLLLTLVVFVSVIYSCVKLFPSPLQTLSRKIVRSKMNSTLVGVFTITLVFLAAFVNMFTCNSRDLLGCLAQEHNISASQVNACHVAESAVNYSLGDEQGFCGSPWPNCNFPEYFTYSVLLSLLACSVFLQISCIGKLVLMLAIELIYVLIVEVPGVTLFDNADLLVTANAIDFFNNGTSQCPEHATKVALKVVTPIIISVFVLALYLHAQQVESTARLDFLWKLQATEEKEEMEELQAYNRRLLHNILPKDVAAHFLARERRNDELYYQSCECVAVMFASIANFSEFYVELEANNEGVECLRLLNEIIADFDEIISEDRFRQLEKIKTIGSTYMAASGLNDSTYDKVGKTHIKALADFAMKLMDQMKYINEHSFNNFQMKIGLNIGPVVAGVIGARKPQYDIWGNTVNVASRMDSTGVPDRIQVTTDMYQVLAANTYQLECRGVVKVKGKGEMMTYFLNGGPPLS

Adenylate cyclase type 8 [5] = target: T2, Adenylate cyclase type 8 (Homo sapiens, UniProt P40145); assay: Inhibition of human AC8 expressed in HEK293 cells assessed as decrease in A23187-stimulated cAMP accumulation at 30 uM preincubated for 30 mins followed by A23187 stimulation and measured after 1 hr by fluorescence assay relative to control; assay type: cell-based; method in brief: as §1
T2 sequence (P40145 whole entry): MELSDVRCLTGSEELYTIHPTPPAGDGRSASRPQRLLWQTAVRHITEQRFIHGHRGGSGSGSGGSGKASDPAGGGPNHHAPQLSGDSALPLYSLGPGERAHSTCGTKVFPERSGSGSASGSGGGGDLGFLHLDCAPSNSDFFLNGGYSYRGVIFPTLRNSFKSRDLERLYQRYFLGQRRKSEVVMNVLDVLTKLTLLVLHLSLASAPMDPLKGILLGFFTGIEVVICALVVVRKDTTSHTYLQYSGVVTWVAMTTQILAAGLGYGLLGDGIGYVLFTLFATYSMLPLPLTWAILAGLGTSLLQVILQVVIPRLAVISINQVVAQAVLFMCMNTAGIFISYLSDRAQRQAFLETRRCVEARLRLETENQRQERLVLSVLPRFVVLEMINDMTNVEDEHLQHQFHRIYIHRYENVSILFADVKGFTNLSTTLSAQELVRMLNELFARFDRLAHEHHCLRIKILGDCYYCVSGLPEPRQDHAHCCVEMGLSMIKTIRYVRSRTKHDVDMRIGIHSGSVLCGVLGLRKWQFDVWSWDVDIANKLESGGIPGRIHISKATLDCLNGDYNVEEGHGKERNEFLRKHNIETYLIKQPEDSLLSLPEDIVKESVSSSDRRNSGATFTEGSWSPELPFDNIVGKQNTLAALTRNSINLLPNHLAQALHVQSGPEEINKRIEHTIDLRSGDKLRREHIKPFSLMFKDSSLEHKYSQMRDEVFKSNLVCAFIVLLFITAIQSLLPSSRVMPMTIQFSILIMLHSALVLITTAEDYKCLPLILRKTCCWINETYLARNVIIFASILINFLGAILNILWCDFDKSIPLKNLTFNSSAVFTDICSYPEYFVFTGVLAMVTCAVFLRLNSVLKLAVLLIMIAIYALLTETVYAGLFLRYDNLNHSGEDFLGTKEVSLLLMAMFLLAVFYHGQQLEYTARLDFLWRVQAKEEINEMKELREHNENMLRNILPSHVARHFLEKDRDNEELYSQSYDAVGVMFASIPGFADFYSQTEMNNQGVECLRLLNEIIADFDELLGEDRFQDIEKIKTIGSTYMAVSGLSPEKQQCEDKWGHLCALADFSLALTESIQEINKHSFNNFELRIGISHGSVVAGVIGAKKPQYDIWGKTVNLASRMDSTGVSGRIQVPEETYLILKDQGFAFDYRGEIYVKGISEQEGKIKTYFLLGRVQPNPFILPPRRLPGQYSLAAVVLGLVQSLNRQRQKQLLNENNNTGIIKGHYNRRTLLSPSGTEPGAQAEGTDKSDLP

Adenylate cyclase type 8 [6] = target: T2, Adenylate cyclase type 8; assay: Inhibition of human AC8 expressed in HEK293 cells assessed as decrease in A23187-stimulated cAMP accumulation preincubated for 30 mins followed by A23187 stimulation and measured after 1 hr by fluorescence assay; assay type: cell-based; method in brief: as §1
Homo sapiens = species: Homo sapiens; assay: Selectivity ratio of IC50 for human AC8 expressed in HEK293 cells to IC50 for human AC1 expressed in HEK293 cells; assay type: cell-based
Adenylate cyclase type 1 [7] = target: T1, Adenylate cyclase type 1; assay: Inhibition of human AC1 expressed in HEK293 AC3/AC6 deficit cells assessed as decrease in forskolin-stimulated cAMP accumulation preincubated for 30 mins followed by forskolin stimulation and measured after 1 hr by fluorescence assay; assay type: cell-based
Method in brief: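 HEK cells lacking AC3/AC6 were transiently transfected with AC1. Cells were incubated with test compounds in the presence of forskolin at 3, 10 or 30 µM, and cAMP accumulation was measured.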
Target sequence in this assay (Q08828 whole entry, looked up): as the sequence (Q08828 whole entry) above

HEK293 = assay: as §3; assay type: cell-based; settings: hek293, 1 h, 30 µM; method in brief: as §4
Adenylate cyclase type 1 [8] = target: T1, Adenylate cyclase type 1; assay: Inhibition of human AC1 expressed in HEK293 cells assessed as decrease in A23187-stimulated cAMP accumulation at 30 uM preincubated for 30 mins followed by A23187 stimulation and measured after 1 hr by fluorescence assay relative to control; assay type: cell-based; method in brief: as §1
Target sequence in this assay (Q08828 whole entry, looked up): as the sequence (Q08828 whole entry) above

Adenylate cyclase type 1 [9] = target: T1, Adenylate cyclase type 1; assay: Inhibition of AC1 (unknown origin) expressed in HEK cells assessed as decrease in A23187-stimulated cAMP accumulation preincubated for 30 mins followed by A23187 stimulation and measured after 1 hr; assay type: cell-based; method in brief: as §1
Target sequence in this assay (Q08828 whole entry): as above

Mus musculus [10] = assay: Analgesic activity in C57BL/6 mouse model of CFA-induced inflammatory pain model assessed as reduction in mechanical sensitivity in ipsilateral paw at 5 mg/kg, ip measured after 30 mins post dose by von Frey filament test based modified up-and-down technique; assay type: functional, organism-based
Method in brief: (§5)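 Male C57BL/6 mice (n=7) received CFA in the ipsilateral hind paw. On day 2, after baseline hypersensitivity was measured, they were given vehicle or 5 mg/kg i.p. Mechanical sensitivity of ipsilateral and contralateral paws was recorded 30 min after injection. Analysis used two-way repeated-measures ANOVA with Bonferroni test.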

Mus musculus [11] = assay: Analgesic activity in C57BL/6 mouse model of CFA-induced inflammatory pain model assessed as reduction in mechanical sensitivity in ipsilateral paw at 5 mg/kg, ip measured after 1 day post dose by von Frey filament test based modified up-and-down technique; assay type: functional, organism-based
Mus musculus [12] = assay: Effect on mechanical sensitivity in contralateral pa in C57BL/6 mouse model of CFA-induced inflammatory pain model at 5 mg/kg, ip measured after 30 mins post dose by von Frey filament test based modified up-and-down technique; assay type: ADME, organism-based; settings: in vivo, 0.5 h; method in brief: as §5

Row | SMILES | IC50 (Adenylate cyclase type 1 [1]) | inhibition (Adenylate cyclase type 8 [5]) | viability at 1 h, 30 µM [3] | Ratio IC50 (Homo sapiens) | also measured
1 | O=C(Nc1nnc(-c2ccc3c(c2)CCCC3)o1)c1cccc(C(F)(F)F)c1 |  |  | 107 to 125% | 4.9 to 9 | Activity [2]: 449%; inhibition (Adenylate cyclase type 1 [7]): Dose-dependent effect; Activity [4]: 189%
2 | O=C(Nc1nnc(-c2ccccc2)o1)c1cccc(C(F)(F)F)c1 | 13 µM | 23% |  | > 2.3 | Activity (HEK293): 78%
3 | Nc1ncnc2c1NCN2C1CCCO1 (configuration not stated) |  |  |  |  | inhibition (Adenylate cyclase type 1 [7]): Dose-dependent effect
4 | COc1ccc(-c2nnc(NC(=O)c3cc(-c4cccs4)nc4ccccc34)o2)cc1 | 4.6 µM |  | 118% | 1.2 | IC50 (Adenylate cyclase type 8 [6]): 5.6 µM
5 | O=c1cc(C(Cl)(Cl)Cl)oc2ccc(Cl)cc12 |  |  |  |  | IC50 (Adenylate cyclase type 1 [9]): 2.3 µM
6 | Cc1cc(C(=O)Nc2nnc(-c3ccc(F)cc3)o2)cc(C(F)(F)F)c1 |  |  | 102% | 2.9 | Activity (Mus musculus [10]): Active; Activity (Mus musculus [11]): inactive; Activity (Mus musculus [12]): Non-Toxic
7 | CCOc1cccc2cc(-c3nnc(NC(=O)c4ccccc4SC)o3)oc12 | 11 µM |  | 127% | 1 | IC50 (Adenylate cyclase type 8 [6]): 11 µM
8 | COc1cc(C(=O)Nc2nnc(-c3ccc(F)cc3)o2)cc(C(F)(F)F)c1 |  |  | 108% | 5.8 | IC50 (Adenylate cyclase type 8 [6]): 29 µM
9 | O=C(Nc1nnc(-c2ccc(F)cc2)o1)c1cccc(-c2ccccc2)c1 |  |  |  | 3 | Activity (HEK293): 71%

Continued, in another order:

Row | IC50 (Adenylate cyclase type 1 [1]) | inhibition (Adenylate cyclase type 8 [5]) | SMILES | viability at 1 h, 30 µM [3] | Ratio IC50 (Homo sapiens) | also measured
10 | 12 µM | 25% | Cc1ccc(C(=O)Nc2nnc(-c3ccc4c(c3)OCCO4)o2)cc1 | 98% |  | Activity [2]: 218%; Activity [4]: 194%
11 | 1.5 µM |  | O=C(Nc1nnc(-c2ccc3c(c2)CCCC3)o1)c1ccc(Cl)cc1 | 97% | 2.4 | IC50 (Adenylate cyclase type 8 [6]): 3.6 µM
12 |  | 21% | CC(C)Oc1ccc(C(=O)Nc2nnc(-c3ccco3)o2)cc1 | 58% |  | inhibition (Adenylate cyclase type 1 [8]): 39%
13 |  | 13% | O=C(Nc1nnc(-c2ccc(F)cc2)o1)c1ccccc1F | 87% |  | inhibition (Adenylate cyclase type 1 [8]): 12%
14 |  | 28% | O=C(Nc1nnc(-c2ccco2)o1)c1ccccc1 |  |  | Activity (HEK293): 73%; inhibition (Adenylate cyclase type 1 [8]): 20%
